Source: PubChem
GalR3 antag: antagonists of human GalR3; O60755; HEK293 GalR3-CNG cAMP membrane potential fluorescence; galR3 body fused to GalR1 C-terminus; inhibition, % at 3 µM; 360,000 tested, 0.44% active; AID 651719;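 active = inhibition above the screen-wide average plus 3 SD, cut at about 13% in these data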;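 also: forskolin and galanin both at EC90 stimulate the cells; cAMP rise reported by CNG channel membrane potential dye signal; 0% = forskolin plus galanin with DMSO and 100% = forskolin alone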
Target sequence (O60755 1-299 limits assumed): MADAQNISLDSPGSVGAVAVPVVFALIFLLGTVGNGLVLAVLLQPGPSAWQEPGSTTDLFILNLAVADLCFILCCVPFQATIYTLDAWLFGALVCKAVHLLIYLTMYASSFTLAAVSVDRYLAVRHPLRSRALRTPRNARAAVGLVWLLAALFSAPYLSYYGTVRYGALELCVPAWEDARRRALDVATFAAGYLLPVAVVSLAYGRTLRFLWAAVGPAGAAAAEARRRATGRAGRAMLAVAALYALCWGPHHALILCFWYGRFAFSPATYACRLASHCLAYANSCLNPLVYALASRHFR
OX1R antag-1: human HCRTR1 antagonism | O43613 | CHO/OX1R cells, Fluo-8 calcium fluorescence, orexin A | inhibition, % at 5 µM | 330,000 tested, 0.43% active;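 active = inhibition above its plate's threshold, mean inhibition of all tested compounds on the plate plus 3 SD, cut at about 37% in these data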;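 also: 0% = orexin A challenge wells and 100% = SB-334867-A antagonist wells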
OX1R antag-2: blocks the human orexin 1 receptor. O43613. OX1R-expressing cells, FRET antagonist read-out. inhibition, % at 6.6 µM. 330,000 tested, 1.8% active; in the data active = inhibition mostly above about 38%, no sharp cut-off; inactive = mostly below about 40%;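 also: 0% = agonist challenge alone and 100% = reference antagonist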
CHO parental Ca: counter-screen: ATP calcium response change in parental CHO cells; parental CHO-K1, ATP-induced calcium, Fluo-8 fluorescence; inhibition, % at 5.6 µM; 330,000 tested, 0.63% active; AID 463079;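 active = inhibition above that plate's mean sample inhibition plus 3 SD, cut at about 26% in these data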;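 also: 0% = ATP-challenged DMSO wells and 100% = DMSO wells without ATP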
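Assay system – parental CHO cells · Reagent – ATP stimulus · Detection – intracellular calcium via Fluo-8 no-wash fluorescent dye · Evaluation – percent inhibition of ATP-evoked calcium rise, normalized to controls · Controls – ATP wells versus no-ATP DMSO wells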
GPR7 antagonist: antagonists of human GPR7 (neuropeptides B/W receptor 1); P48145; AID 1861; 290,000 tested, 1.1% active; inhibition, % at 4.4 µM; GPR7-expressing cells, fluorescence antagonist assay; in the data active = inhibition above about 16%, passing the limit was not always enough;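 also: cells stimulated with the agonist NPW; 0% = agonist with vehicle and 100% = vehicle without agonist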
OX1R Ca confirm: confirmation of human orexin 1 receptor antagonists; 1,100 tested, 38% active; CHO/OX1R cells, orexin A calcium Fluo-8 fluorescence; shares compounds with OX1R antag-1; AID 492963; inhibition, % at 5 µM; in the data active = inhibition above about 29%;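 also: 0% = agonist challenge alone and 100% = reference antagonist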
CHO Ca triplic: counter-screen: parental CHO calcium response change, triplicate; shares compounds with OX1R antag-1; 1,100 tested, 9.3% active; parental CHO-K1, ATP-induced calcium, Fluo-8 fluorescence; inhibition, % at 5.6 µM;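 active = inhibition above a per-plate limit, the mean inhibition of that plate's test compounds plus 3 SD, cut at about 25% in these data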;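 also: 0% = ATP challenge with DMSO and 100% = DMSO without ATP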
Active calls of the source: *. Rows were chosen to be rich in hits. Some 3.1% of all compounds tested hit in one or more screens of this group.

Screening Brc1ccc(-c2nc(-c3ccncc3)no2)cc1 returned GalR3 antag 3, OX1R antag-1 0, OX1R antag-2 -2, CHO parental Ca -6 and GPR7 antagonist -8.
Screening O=C(NCc1ccc(F)cc1)c1cc(C2CCCN(C(=O)C3CCCCC3)C2)on1 (stereo not drawn) returned GalR3 antag -6.
OC[C@@H]1CN(Cc2ccc3c(c2)OCO3)C[C@H](n2cnc3c(N4CCN(c5ccccc5)CC4)ncnc32)O1 was read as GalR3 antag -10.
Screening Nc1ccc(C#Cc2ccc3oc4ccccc4c(=O)c3c2)cc1 returned GalR3 antag -2, OX1R antag-1 -17, OX1R antag-2 28 and CHO parental Ca 1.
For Cn1c2ccccc2c2ncn(Cc3ccc(F)cc3)c(=O)c21 the results were GalR3 antag -1, OX1R antag-1 -29, OX1R antag-2 6, CHO parental Ca -23 and GPR7 antagonist -11.
`COC(=O)[C@]12C[C@H](CC(=O)NCc3cccc(C(F)(F)F)c3)C(=O)N(Cc3ccc4c(c3)OCO4)C1=C[C@H](C(C)(C)C)O[C@@H]2C` gave GalR3 antag -5.
Cc1ccc(CC2(C)C(=O)Nc3c(Cl)ccc(Cl)c32)cc1 (stereo not drawn) was read as GalR3 antag -6.
`Cc1ccc(NS(=O)(=O)c2cc(C(=O)Nc3cccc(N(C)S(C)(=O)=O)c3)ccc2C)c(C)c1` gave GalR3 antag 1, OX1R antag-1 14, OX1R antag-2 40, CHO parental Ca 4 and GPR7 antagonist 0.
CC1CC1C(=O)Nc1cc(C(F)(F)F)ccc1N1CCOCC1 (stereo not drawn) was read as GalR3 antag -4, OX1R antag-1 -9, OX1R antag-2 16, CHO parental Ca -11 and GPR7 antagonist 11.
CC(NCCN(C)C)C1CCC2C3CCc4cc(O)ccc4C3CCC12C (stereo not drawn) was read as GalR3 antag -7.
`CN(Cc1cnc2nc(N)nc(N)c2n1)c1ccc(C(=O)NC(CCC(=O)O)C(=O)O)cc1` (stereo not drawn) gave GalR3 antag 1.
Screening Cc1noc(C)c1COc1ccc(C(=O)OCC(=O)N2c3ccccc3NC(=O)C2(C)C)cc1 returned GalR3 antag -2, OX1R antag-1 29, OX1R antag-2 16, CHO parental Ca -13, GPR7 antagonist 0, OX1R Ca confirm 47* and CHO Ca triplic 5.
Screening CC(=O)Nc1ccc(/C(C)=N/Nc2nc(Nc3cccc4ccccc34)nc(N3CCOCC3)n2)cc1 returned GalR3 antag -3, OX1R antag-1 40*, OX1R antag-2 24, CHO parental Ca 11, GPR7 antagonist 17, OX1R Ca confirm 1 and CHO Ca triplic -6.
`O=C(CCN1C(=O)/C(=C/c2ccccc2)SC1=S)NNC(=O)c1cccnc1` gave GalR3 antag -3, OX1R antag-1 46*, OX1R antag-2 45, CHO parental Ca 16, GPR7 antagonist -2, OX1R Ca confirm 47* and CHO Ca triplic 69*.
Screening COc1cc2c(cc1OC)CN(C(=O)Cn1ccccc1=O)CC2 returned OX1R antag-1 51*, OX1R antag-2 8, CHO parental Ca -3, GPR7 antagonist 0, OX1R Ca confirm 1 and CHO Ca triplic -1.
`COc1ccccc1OCC(=O)Nc1ccc(N2CCCCC2)cc1` gave GalR3 antag -2, OX1R antag-1 -11, OX1R antag-2 6, CHO parental Ca -11 and GPR7 antagonist -12.
For O=C(NCC[C@H]1CC[C@H](NS(=O)(=O)c2ccccc2F)[C@@H](CO)O1)c1ccc(F)cc1 the results were GalR3 antag -7.
